Assay results taken from publication PMC7867784 (Translational Lung Cancer Research, 2021).

Tested on: Japanese patients with RET-rearranged NSCLC
Assay: ALL-RET phase 1/2 trial: safety
Format: in vivo, human
Procedure, shortened: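 Adverse events were graded by NCI CTCAE v4.0, with causal relation to treatment recorded separately. Dose finding used a 3+3 de-escalation design with 3–6 patients per cohort. DLT was evaluated over the first 21-day cycle and defined as grade ≥4 thrombopenia, grade ≥3 febrile neutropenia, grade ≥4 neutropenia lasting ≥4 days, or grade ≥3 non-hematologic toxicity, with specified exceptions. Follow-up ran until January 2019.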

`CCc1cc2c(cc1N1CCC(N3CCOCC3)CC1)C(C)(C)c1[nH]c3cc(C#N)ccc3c1C2=O` [alectinib] was tested, and the “grade 4 AEs” value (450 mg BID) was “no grade 4 AEs were observed”, the “Aspartate aminotransferase increase, any grade, number (total)” value (450 mg BID (N=28)) was 9 and the “Aspartate aminotransferase increase, any grade, number [causally related]” value (450 mg BID (N=28)) was 7. For the same compound, the “Aspartate aminotransferase increase, any grade, percent (total)” value (450 mg BID (N=28)) was 32.1%, the “Aspartate aminotransferase increase, any grade, percent [causally related]” value (450 mg BID (N=28)) was 25.0% and the “Aspartate aminotransferase increase, grade 1–2, number (total)” value (450 mg BID (N=28)) was 9. For the same compound, the “Aspartate aminotransferase increase, grade 1–2, number [causally related]” value (450 mg BID (N=28)) was 7, the “Aspartate aminotransferase increase, grade 3, number” value (450 mg BID (N=28)) was 0 and the “Aspartate aminotransferase increase, grade 4, number” value (450 mg BID (N=28)) was 0. The “Bilirubin increase, any grade, number (total)” value (450 mg BID (N=28)) was 6 [6], the “Bilirubin increase, any grade, number [causally related]” value (450 mg BID (N=28)) was 6 [6] and the “Bilirubin increase, any grade, percent” value (450 mg BID (N=28)) was 21.4%. The “Bilirubin increase, grade 1–2, number (total)” value (450 mg BID (N=28)) was 5 [5], the “Bilirubin increase, grade 1–2, number [causally related]” value (450 mg BID (N=28)) was 5 [5] and the “Bilirubin increase, grade 3, number (total)” value (450 mg BID (N=28)) was 1 [1]. The “Bilirubin increase, grade 3, number [causally related]” value (450 mg BID (N=28)) was 1 [1], the “Bilirubin increase, grade 4, number” value (450 mg BID (N=28)) was 0 and the “Constipation, any grade, number [causally related]” value (450 mg BID (N=28)) was 12. The “Constipation, any grade, percent (total)” value (450 mg BID (N=28)) was 57.1%, the “Constipation, any grade, percent [causally related]” value (450 mg BID (N=28)) was 42.9% and the “Constipation, grade 1–2, number (total)” value (450 mg BID (N=28)) was 16. For the same compound, the “Constipation, grade 1–2, number [causally related]” value (450 mg BID (N=28)) was 12, the “Constipation, grade 3, number” value (450 mg BID (N=28)) was 0 and the “Constipation, grade 4, number” value (450 mg BID (N=28)) was 0. For the same compound, the “Creatine phosphokinase increase, any grade, number (total)” value (450 mg BID (N=28)) was 13 [13], the “Creatine phosphokinase increase, any grade, number [causally related]” value (450 mg BID (N=28)) was 13 [13] and the “Creatine phosphokinase increase, any grade, percent” value (450 mg BID (N=28)) was 46.4%. The “Creatine phosphokinase increase, grade 1–2, number (total)” value (450 mg BID (N=28)) was 12 [12], the “Creatine phosphokinase increase, grade 1–2, number [causally related]” value (450 mg BID (N=28)) was 12 [12] and the “Creatine phosphokinase increase, grade 3, number (total)” value (450 mg BID (N=28)) was 1 [1]. For the same compound, the “Creatine phosphokinase increase, grade 3, number [causally related]” value (450 mg BID (N=28)) was 1 [1], the “Creatine phosphokinase increase, grade 4, number” value (450 mg BID (N=28)) was 0 and the “Creatinine increase, any grade, number (total)” value (450 mg BID (N=28)) was 8 [8]. The “Creatinine increase, any grade, number [causally related]” value (450 mg BID (N=28)) was 8 [8], the “Creatinine increase, any grade, percent” value (450 mg BID (N=28)) was 28.6% and the “Creatinine increase, grade 1–2, number (total)” value (450 mg BID (N=28)) was 8 [8]. For the same compound, the “Creatinine increase, grade 1–2, number [causally related]” value (450 mg BID (N=28)) was 8 [8], the “Creatinine increase, grade 3, number” value (450 mg BID (N=28)) was 0 and the “Creatinine increase, grade 4, number” value (450 mg BID (N=28)) was 0. The “Diarrhea, any grade, number (total)” value (450 mg BID (N=28)) was 3, the “Diarrhea, any grade, number [causally related]” value (450 mg BID (N=28)) was 2 and the “Diarrhea, any grade, percent (total)” value (450 mg BID (N=28)) was 10.7%. The “Diarrhea, any grade, percent [causally related]” value (450 mg BID (N=28)) was 7.1%, the “Diarrhea, grade 1–2, number (total)” value (450 mg BID (N=28)) was 2 [2] and the “Diarrhea, grade 1–2, number [causally related]” value (450 mg BID (N=28)) was 2 [2]. The “Diarrhea, grade 3, number (total)” value (450 mg BID (N=28)) was 1, the “Diarrhea, grade 3, number [causally related]” value (450 mg BID (N=28)) was 0 and the “Diarrhea, grade 4, number” value (450 mg BID (N=28)) was 0. The “Hyponatraemia, any grade, number (total)” value (450 mg BID (N=28)) was 1 [1], the “Hyponatraemia, any grade, number [causally related]” value (450 mg BID (N=28)) was 1 [1] and the “Hyponatraemia, any grade, percent” value (450 mg BID (N=28)) was 3.6%. The “Hyponatraemia, grade 1–2, number” value (450 mg BID (N=28)) was 0, the “Hyponatraemia, grade 3, number (total)” value (450 mg BID (N=28)) was 1 [1] and the “Hyponatraemia, grade 3, number [causally related]” value (450 mg BID (N=28)) was 1 [1]. For the same compound, the “Hyponatraemia, grade 4, number” value (450 mg BID (N=28)) was 0, the “Neutropenia, any grade, number (total)” value (450 mg BID (N=28)) was 1 [1] and the “Neutropenia, any grade, number [causally related]” value (450 mg BID (N=28)) was 1 [1]. For the same compound, the “Neutropenia, any grade, percent” value (450 mg BID (N=28)) was 3.6%, the “Neutropenia, grade 1–2, number” value (450 mg BID (N=28)) was 0 and the “Neutropenia, grade 3, number (total)” value (450 mg BID (N=28)) was 1 [1]. For the same compound, the “Neutropenia, grade 3, number [causally related]” value (450 mg BID (N=28)) was 1 [1], the “Neutropenia, grade 4, number” value (450 mg BID (N=28)) was 0 and the “Pneumonitis, any grade, percent (total)” value (450 mg BID (N=28)) was 3.6%. For the same compound, the “Pneumonitis, any grade, percent [causally related]” value (450 mg BID (N=28)) was 0.0%, the “Pneumonitis, grade 1–2, number” value (450 mg BID (N=28)) was 0 and the “Pneumonitis, grade 3, number (total)” value (450 mg BID (N=28)) was 1 [1]. For the same compound, the “Pneumonitis, grade 3, number [causally related]” value (450 mg BID (N=28)) was 1 [1], the “Pneumonitis, grade 4, number” value (450 mg BID (N=28)) was 0 and the “Constipation, any grade, number (total)” value (450 mg BID (N=28; phase 1 N=3, phase 2 N=25)) was 16. For the same compound, the “dose reduction due to toxicity” value (450 mg BID, 28 patients) was “no patients required a dose reduction”, the “patients whose treatment was discontinued due to pneumonitis” value (450 mg BID, out of 28 patients) was 1 and the “Alkaline phosphatase increase, any grade, number (total)” value (600 mg BID (N=6)) was 2 [2]. The “Alkaline phosphatase increase, any grade, number [causally related]” value (600 mg BID (N=6)) was 2 [2], the “Alkaline phosphatase increase, any grade, percent” value (600 mg BID (N=6)) was 33.3% and the “Alkaline phosphatase increase, grade 1–2, number (total)” value (600 mg BID (N=6)) was 1[1]. The “Alkaline phosphatase increase, grade 1–2, number [causally related]” value (600 mg BID (N=6)) was 1[1], the “Alkaline phosphatase increase, grade 3, number (total)” value (600 mg BID (N=6)) was 1[1] and the “Alkaline phosphatase increase, grade 3, number [causally related]” value (600 mg BID (N=6)) was 1[1]. For the same compound, the “Alkaline phosphatase increase, grade 4, number” value (600 mg BID (N=6)) was 0, the “Cholangitis, any grade, number (total)” value (600 mg BID (N=6)) was 1 [1] and the “Cholangitis, any grade, number [causally related]” value (600 mg BID (N=6)) was 1 [1]. For the same compound, the “Cholangitis, any grade, percent” value (600 mg BID (N=6)) was 16.7%, the “Cholangitis, grade 1–2, number” value (600 mg BID (N=6)) was 0 and the “Cholangitis, grade 3, number (total)” value (600 mg BID (N=6)) was 1 [1]. The “Cholangitis, grade 3, number [causally related]” value (600 mg BID (N=6)) was 1 [1], the “Cholangitis, grade 4, number” value (600 mg BID (N=6)) was 0 and the “Constipation, any grade, number (total)” value (600 mg BID (N=6)) was 4 [4].
